Test system: Fibroblast
Assay: Multiplex assay against human fibroblast
Type: toxicity, cell-based
Summary of the method: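 Phenotypes for tubulin, mitochondrial mass and membrane permeability are expressed as per cents of healthy-nucleus cells. Cells were stained live at seeding with Hoechst33342, BioTracker Green Microtubule Cytoskeleton Dye, MitoTracker Red and Annexin V Alexa Fluor 680, then imaged after compound addition on a CQ1 microscope at 37°C and 5% CO2. Machine-learning gating in CellPathfinder separated Hoechst high-intensity objects from normal cells, divided normal cells by nuclear state (healthy, pyknosed, fragmented) and divided pyknosed cells into mitotic or apoptotic.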

[1] = 12 h, 1 µM, compound concentration 1 uM, replicate 1
[2] = 12 h, 1 µM, compound concentration 1 uM, replicate 2
[3] = 12 h, 10 µM, compound concentration 10 uM, replicate 1
[4] = 12 h, 10 µM, compound concentration 10 uM, replicate 2
[5] = 24 h, 1 µM, compound concentration 1 uM, replicate 1
[6] = 24 h, 1 µM, compound concentration 1 uM, replicate 2
[7] = 24 h, 10 µM, compound concentration 10 uM, replicate 1
[8] = 24 h, 10 µM, compound concentration 10 uM, replicate 2
[9] = 48 h, 1 µM, compound concentration 1 uM, replicate 1
[10] = 48 h, 1 µM, compound concentration 1 uM, replicate 2
[11] = 48 h, 10 µM, compound concentration 10 uM, replicate 1
[12] = 48 h, 10 µM, compound concentration 10 uM, replicate 2

CCCCC1=NC2(CCCC2)C(=O)N1Cc1ccc(-c2ccccc2-c2nnn[nH]2)cc1 [IRBESARTAN]
Population Apoptotic (%) [1]: 40%
Population Fragmented Nuclei (%) [1]: 14%
Population Healthy Nuclei (%) [1]: 67%
Population Hoechst High Intensity Objects (%) [1]: 1%
Population Membrane Permeable-Phenotype (%) [1]: 0%
Population Mitochondria Different-Phenotype (%) [1]: 5%
Population Mitotic Cells (%) [1]: 59%
Population Normal (%) [1]: 98%
Population Pyknosed Nuclei (%) [1]: 17%
Population Tubulin-Different-Phenotype (%) [1]: 28%
Total Cell Count [1]: 159
Population Apoptotic (%) [2]: 38%
Population Fragmented Nuclei (%) [2]: 24%
Population Healthy Nuclei (%) [2]: 55%
Population Hoechst High Intensity Objects (%) [2]: 3%
Population Membrane Permeable-Phenotype (%) [2]: 7%
Population Mitochondria Different-Phenotype (%) [2]: 2%
Population Mitotic Cells (%) [2]: 61%
Population Normal (%) [2]: 96%
Population Pyknosed Nuclei (%) [2]: 20%
Population Tubulin-Different-Phenotype (%) [2]: 43%
Total Cell Count [2]: 187
Population Apoptotic (%) [3]: 60%
Population Fragmented Nuclei (%) [3]: 11%
Population Healthy Nuclei (%) [3]: 74%
Population Hoechst High Intensity Objects (%) [3]: 3%
Population Membrane Permeable-Phenotype (%) [3]: 3%
Population Mitochondria Different-Phenotype (%) [3]: 4%
Population Mitotic Cells (%) [3]: 40%
Population Normal (%) [3]: 96%
Population Pyknosed Nuclei (%) [3]: 13%
Population Tubulin-Different-Phenotype (%) [3]: 37%
Total Cell Count [3]: 151
Population Apoptotic (%) [4]: 45%
Population Fragmented Nuclei (%) [4]: 32%
Population Healthy Nuclei (%) [4]: 48%
Population Hoechst High Intensity Objects (%) [4]: 7%
Population Membrane Permeable-Phenotype (%) [4]: 12%
Population Mitochondria Different-Phenotype (%) [4]: 3%
Population Mitotic Cells (%) [4]: 54%
Population Normal (%) [4]: 92%
Population Pyknosed Nuclei (%) [4]: 18%
Population Tubulin-Different-Phenotype (%) [4]: 53%
Total Cell Count [4]: 129
Population Apoptotic (%) [5]: 47%
Population Fragmented Nuclei (%) [5]: 19%
Population Healthy Nuclei (%) [5]: 69%
Population Hoechst High Intensity Objects (%) [5]: 2%
Population Membrane Permeable-Phenotype (%) [5]: 1%
Population Mitochondria Different-Phenotype (%) [5]: 3%
Population Mitotic Cells (%) [5]: 52%
Population Normal (%) [5]: 97%
Population Pyknosed Nuclei (%) [5]: 10%
Population Tubulin-Different-Phenotype (%) [5]: 22%
Total Cell Count [5]: 170
Population Apoptotic (%) [6]: 31%
Population Fragmented Nuclei (%) [6]: 25%
Population Healthy Nuclei (%) [6]: 57%
Population Hoechst High Intensity Objects (%) [6]: 3%
Population Mitochondria Different-Phenotype (%) [6]: 0%
Population Mitotic Cells (%) [6]: 68%
Population Normal (%) [6]: 96%
Population Pyknosed Nuclei (%) [6]: 16%
Population Tubulin-Different-Phenotype (%) [6]: 40%
Total Cell Count [6]: 183
Population Apoptotic (%) [7]: 56%
Population Fragmented Nuclei (%) [7]: 9%
Population Healthy Nuclei (%) [7]: 74%
Population Hoechst High Intensity Objects (%) [7]: 1%
Population Membrane Permeable-Phenotype (%) [7]: 3%
Population Mitochondria Different-Phenotype (%) [7]: 7%
Population Mitotic Cells (%) [7]: 44%
Population Normal (%) [7]: 98%
Population Pyknosed Nuclei (%) [7]: 16%
Population Tubulin-Different-Phenotype (%) [7]: 37%
Total Cell Count [7]: 155
Population Apoptotic (%) [8]: 45%
Population Fragmented Nuclei (%) [8]: 36%
Population Healthy Nuclei (%) [8]: 47%
Population Hoechst High Intensity Objects (%) [8]: 2%
Population Membrane Permeable-Phenotype (%) [8]: 8%
Population Mitochondria Different-Phenotype (%) [8]: 5%
Population Mitotic Cells (%) [8]: 55%
Population Normal (%) [8]: 97%
Population Tubulin-Different-Phenotype (%) [8]: 60%
Total Cell Count [8]: 125
Population Apoptotic (%) [9]: 60%
Population Fragmented Nuclei (%) [9]: 21%
Population Healthy Nuclei (%) [9]: 69%
Population Hoechst High Intensity Objects (%) [9]: 3%
Population Membrane Permeable-Phenotype (%) [9]: 0%
Population Mitochondria Different-Phenotype (%) [9]: 4%
Population Mitotic Cells (%) [9]: 40%
Population Normal (%) [9]: 96%
Population Pyknosed Nuclei (%) [9]: 8%
Population Tubulin-Different-Phenotype (%) [9]: 31%
Total Cell Count [9]: 173
Population Apoptotic (%) [10]: 55%
Population Fragmented Nuclei (%) [10]: 31%
Population Healthy Nuclei (%) [10]: 58%
Population Hoechst High Intensity Objects (%) [10]: 2%
Population Membrane Permeable-Phenotype (%) [10]: 2%
Population Mitochondria Different-Phenotype (%) [10]: 1%
Population Mitotic Cells (%) [10]: 44%
Population Normal (%) [10]: 97%
Population Pyknosed Nuclei (%) [10]: 10%
Population Tubulin-Different-Phenotype (%) [10]: 39%
Total Cell Count [10]: 178
Population Apoptotic (%) [11]: 61%
Population Fragmented Nuclei (%) [11]: 14%
Population Healthy Nuclei (%) [11]: 66%
Population Hoechst High Intensity Objects (%) [11]: 2%
Population Membrane Permeable-Phenotype (%) [11]: 1%
Population Mitochondria Different-Phenotype (%) [11]: 5%
Population Mitotic Cells (%) [11]: 38%
Population Normal (%) [11]: 97%
Population Pyknosed Nuclei (%) [11]: 18%
Population Tubulin-Different-Phenotype (%) [11]: 38%
Total Cell Count [11]: 141
Population Apoptotic (%) [12]: 37%
Population Fragmented Nuclei (%) [12]: 37%
Population Healthy Nuclei (%) [12]: 48%
Population Hoechst High Intensity Objects (%) [12]: 0%
Population Membrane Permeable-Phenotype (%) [12]: 3%
Population Mitochondria Different-Phenotype (%) [12]: 1%
Population Mitotic Cells (%) [12]: 62%
Population Normal (%) [12]: 99%
Population Pyknosed Nuclei (%) [12]: 13%
Population Tubulin-Different-Phenotype (%) [12]: 58%
Total Cell Count [12]: 117
